# Data from ChEMBL document CHEMBL3112570, “Design, synthesis, and evaluation of pyrrolo[2,1-f][1,2,4]triazine derivatives as novel hedgehog signaling pathway inhibitors” (Bioorg Med Chem, 2014).
# Tests used:
# [1] = Inhibition of hedgehog signaling pathway in mouse NIH/3T3 cells after 48 hrs by Gli-luciferase reporter gene assay; assay type: cell-based; conditions: NIH3T3, 48 h
# Summary of the method: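 NIH3T3 cells stably carrying a Gli-luciferase reporter, kept in DMEM + 10% FBS with puromycin. Seeded at 2 × 10⁴ cells/well and cultured overnight at 37 °C, 5% CO₂. Compounds added as an 8-point series (0.05–300 nM) in medium with 0.5% FBS plus Sonic Hedgehog agonist 0.7 µg/mL, n = 4 wells per concentration, 48 h. […] Lysates read by dual-luciferase.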
# [2] = Apparent volume of distribution in Sprague-Dawley rat at 1 mg/kg, iv by LC/MS/MS analysis; assay type: ADME, organism-based; design: dose 1 mg/kg, route intravenous; conditions: in vivo, read-out: Vz
# Summary of the method: (§1)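 Sprague-Dawley rats dosed iv at 1 mg/kg (n = 3). Blood samples were centrifuged at 4000 rpm for 5 min at 4 °C to give plasma. PK parameters were derived from plasma concentration-time data by noncompartmental analysis.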
# [3] = Mean residence time (0 to t) in Sprague-Dawley rat at 1 mg/kg, iv by LC/MS/MS analysis; assay type: ADME, organism-based; design: dose 1 mg/kg, route intravenous; conditions: in vivo; summary of the method: as §1
# [4] = AUC in Sprague-Dawley rat at 1 mg/kg, iv by LC/MS/MS analysis; assay type: ADME, organism-based; design: dose 1 mg/kg, route intravenous; conditions: plasma; summary of the method: as §1
# [5] = Clearance in Sprague-Dawley rat at 1 mg/kg, iv by LC/MS/MS analysis; assay type: ADME, organism-based; design: dose 1 mg/kg, route intravenous; conditions: in vivo; summary of the method: as §1
# [6] = Elimination half life in Sprague-Dawley rat at 1 mg/kg, iv by LC/MS/MS analysis; assay type: ADME, organism-based; design: dose 1 mg/kg, route intravenous; conditions: in vivo, read-out: beta t1/2 (converted); summary of the method: as §1
# [7] = Cmax in Sprague-Dawley rat at 1 mg/kg, iv by LC/MS/MS analysis; assay type: ADME, organism-based; design: dose 1 mg/kg, route intravenous; conditions: in vivo; summary of the method: as §1
Structure (SMILES),IC50 [1] [nM],Vd [2] [L/kg],MRT last [3] [h],AUC [4] [ng·h/mL],clearance [5] [mL/min/kg],half-life [6] [min],Cmax [7] [ng/mL]
Cc1cccc(C)c1NC(=O)c1ccc(Nc2nc(C)c(C)c(-c3ccc(OC(F)(F)F)cc3)n2)cc1,1.6,,,,,,
Cc1cc(-c2ccc(OC(F)(F)F)cc2)nc(Nc2ccc(C(=O)Nc3c(C)cccc3C)cc2)n1,1.4,,,,,,
CCCc1cc(-c2ccc(OC(F)(F)F)cc2)nc(Nc2ccc(C(=O)Nc3c(C)cccc3C)cc2)n1,0.8,,,,,,
CCc1cnc(Nc2ccc(C(=O)Nc3c(C)cccc3C)cc2)nc1-c1ccc(OC(F)(F)F)cc1,5.3,,,,,,
Cc1ccc(CN2CCCCC2)cc1NC(=O)c1ccc(Nc2nc(-c3cnn(C)c3)c3cccn3n2)cc1,11.1,,,,,,
Cc1ccc(CN2CCCC2)cc1NC(=O)c1ccc(Nc2nc(-c3cnn(C)c3)c3cccn3n2)cc1,12.3,,,,,,
Cc1ccc(CN2CCOCC2)cc1NC(=O)c1ccc(Nc2nc(-c3ccccc3)c3cccn3n2)cc1,1.5,,,,,,
Cc1ccc(CN2CCOCC2)cc1NC(=O)c1ccc(Nc2nc(-c3ccccn3)c3cccn3n2)cc1,0.97,2.85,1.64,764,22,90.6,637
Cc1ccc(CN2CCOCC2)cc1NC(=O)c1ccc(Nc2nc(-c3cccnc3)c3cccn3n2)cc1,1.6,,,,,,
Cc1ccc(CN2CCOCC2)cc1NC(=O)c1ccc(Nc2nc(-c3ccc(OC(F)(F)F)cc3)c3cccn3n2)cn1,1.1,5.97,3.49,1940,8.38,500,4190
O=C(Nc1cccc(CN2CCOCC2)c1)c1ccc(Nc2nc(-c3ccc(OC(F)(F)F)cc3)c3cccn3n2)cn1,8.8,,,,,,
Cc1ccc(CN2CCOCC2)cc1NC(=O)c1ccc(Nc2nc(-c3ccccn3)c3cccn3n2)cn1,1.1,,,,,,
Cc1ccc(CN2CCOCC2)cc1NC(=O)c1ccc(Nc2nc(-c3ccccn3)c3cccn3n2)c(F)c1,0.73,,,,,,
Cc1ccc(CN2CCCCC2)cc1NC(=O)c1ccc(Nc2nc(-c3ccc(OC(F)(F)F)cc3)c3cccn3n2)cc1,0.62,,,,,,
Cc1ccc(CN2CCCC2)cc1NC(=O)c1ccc(Nc2nc(-c3ccc(OC(F)(F)F)cc3)c3cccn3n2)cc1,1.7,,,,,,
Cc1ccc(CN2CCOCC2)cc1NC(=O)c1ccc(Nc2nc(-c3cnn(C)c3)c3cccn3n2)cc1,1.2,2.19,1.31,791,21.1,73.8,1070
Cc1ccc(CN2CCN(C)CC2)cc1NC(=O)c1ccc(Nc2nc(-c3cnn(C)c3)c3cccn3n2)cc1,7.5,,,,,,
Cc1ccc(CN2CCN(C)CC2)cc1NC(=O)c1ccc(Nc2nc(-c3ccc(OC(F)(F)F)cc3)c3cccn3n2)cc1,1.7,,,,,,
Cc1cccc(C)c1NC(=O)c1ccc(Nc2nc(-c3ccc(OC(F)(F)F)cc3)c3cccn3n2)cc1,1.6,12.6,4.68,1430,9.66,909,2440
Cc1ccc(CN2CCOCC2)cc1NC(=O)c1ccc(Nc2nc(-c3ccc(OC(F)(F)F)cc3)c3cccn3n2)cc1,0.83,5.23,4.83,2230,6.9,532,2720
CS(=O)(=O)c1ccc(C(=O)Nc2ccc(Cl)c(-c3ccccn3)c2)c(Cl)c1 [VISMODEGIB],7.2,,2.23,2460,6.77,98.4,1250
